# From ChEMBL document CHEMBL1141882, “Synthesis and biological testing of purine derivatives as potential ATP-competitive kinase inhibitors” (J Med Chem, 2005)
# Tests used:
# [1] = biological target: Mitogen-activated protein kinase 8 (Homo sapiens) (UniProt P45983); assay: Inhibition of human c-Jun N-terminal kinase-1 alpha-1 at 30 uM
# Summary of the method: (§1)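 Kinase activity assayed with ATP at 100 µM, deliberately higher than usual assay ATP levels because the inhibitors are assumed ATP-competitive. Results are reported as percent inhibition of each kinase.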
# [2] = biological target: Ca2+/calmodulin-dependent protein kinase II (CaM kinase II) (Rattus norvegicus) (UniProt P11275+P08413+P15791+P11730); assay: Inhibition of rat Calcium/calmodulin-dependent protein kinase type II at 30 uM; type: protein assay; summary of the method: as §1
# [3] = biological target: Protein kinase C alpha type (Homo sapiens) (UniProt P17252); assay: Inhibition of human Protein kinase C alpha; design: concentration or dose not given beside the values; conditions: concentration not given here
# [4] = biological target: RAC-alpha serine/threonine-protein kinase (Homo sapiens) (UniProt P31749); assay: Inhibition of human Protein kinase B alpha at 30 uM; summary of the method: as §1
# [5] = biological target: Dual specificity mitogen-activated protein kinase kinase 1 (Homo sapiens) (UniProt Q02750); assay: Inhibition of human Mitogen activated protein kinase kinase 1 (MEK1) at 30 uM; summary of the method: as §1
# [6] = biological target: Glycogen synthase kinase-3 beta (Homo sapiens) (UniProt P49841); assay: Inhibition of human Glycogen synthase kinase-3 beta at 30 uM; summary of the method: as §1
# [7] = biological target: cAMP-dependent protein kinase (PKA) (Homo sapiens) (UniProt P22694+P17612+P22612); assay: Inhibition of human cAMP-dependent protein kinase (PKA); type: protein assay; design: concentration or dose not given beside the values; conditions: concentration not given here
# [8] = biological target: RAF proto-oncogene serine/threonine-protein kinase (Homo sapiens) (UniProt P04049); assay: Inhibition of human RAF proto-oncogene serine/threonine-protein kinase at 30 uM; summary of the method: as §1
# [9] = biological target: Mitogen-activated protein kinase 14 (Homo sapiens) (UniProt Q16539); assay: Inhibition of human stress-activated protein kinase-2 alpha (p38 MAP-kinase) at 30 uM; summary of the method: as §1
# [10] = biological target: Mitogen-activated protein kinase 9 (Homo sapiens) (UniProt P45984); assay: Inhibition of human c-Jun N-terminal kinase-2 alpha-2 at 30 uM; summary of the method: as §1
# [11] = biological target: Mitogen-activated protein kinase 10 (Rattus norvegicus) (UniProt P49187); assay: Inhibition of rat c-Jun N-terminal kinase-3 at 30 uM; summary of the method: as §1
# [12] = biological target: Mitogen-activated protein kinase 1 (Homo sapiens) (UniProt P28482); assay: Inhibition of human Mitogen-activated protein kinase 2 at 30 uM; summary of the method: as §1
# [13] = biological target: Rho-associated protein kinase 2 (Homo sapiens) (UniProt O75116); assay: Inhibition of human Rho-dependent protein kinase-II at 30 uM
# [14] = biological target: Tyrosine-protein kinase Lck (Homo sapiens) (UniProt P06239); assay: Inhibition of human lymphocyte protein tyrosine kinase Lck at 30 uM; summary of the method: as §1
# Chain of Tyrosine-protein kinase Lck (Homo sapiens) (P06239 2-509 limits assumed): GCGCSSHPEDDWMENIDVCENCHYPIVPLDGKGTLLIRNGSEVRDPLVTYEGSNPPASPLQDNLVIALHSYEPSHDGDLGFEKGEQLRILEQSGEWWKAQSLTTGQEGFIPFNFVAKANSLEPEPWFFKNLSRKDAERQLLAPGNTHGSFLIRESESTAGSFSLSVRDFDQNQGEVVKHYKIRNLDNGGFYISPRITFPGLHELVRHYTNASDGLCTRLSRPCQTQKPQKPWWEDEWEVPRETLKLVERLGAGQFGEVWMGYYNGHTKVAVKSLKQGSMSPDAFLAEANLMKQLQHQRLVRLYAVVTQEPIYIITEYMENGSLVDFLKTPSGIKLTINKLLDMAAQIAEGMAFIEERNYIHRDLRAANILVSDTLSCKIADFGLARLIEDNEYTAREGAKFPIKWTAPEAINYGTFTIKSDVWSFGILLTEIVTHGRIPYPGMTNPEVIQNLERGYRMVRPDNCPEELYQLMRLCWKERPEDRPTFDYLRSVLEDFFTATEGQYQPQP
# Chain of RAC-alpha serine/threonine-protein kinase (Homo sapiens) (P31749 whole entry): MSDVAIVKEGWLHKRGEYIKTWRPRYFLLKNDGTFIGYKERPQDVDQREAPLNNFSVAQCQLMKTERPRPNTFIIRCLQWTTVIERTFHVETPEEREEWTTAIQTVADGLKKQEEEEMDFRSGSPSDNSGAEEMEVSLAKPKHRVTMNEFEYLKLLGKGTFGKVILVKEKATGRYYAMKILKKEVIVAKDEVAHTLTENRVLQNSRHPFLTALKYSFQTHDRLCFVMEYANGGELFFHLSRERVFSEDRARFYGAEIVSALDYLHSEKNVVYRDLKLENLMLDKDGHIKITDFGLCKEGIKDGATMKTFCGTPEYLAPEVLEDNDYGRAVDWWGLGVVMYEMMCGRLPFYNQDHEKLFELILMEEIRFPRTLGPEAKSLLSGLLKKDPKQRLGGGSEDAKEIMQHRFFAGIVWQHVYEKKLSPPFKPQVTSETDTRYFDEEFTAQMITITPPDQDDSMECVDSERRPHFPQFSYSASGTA
# Chain of Mitogen-activated protein kinase 14 (Homo sapiens) (Q16539 whole entry): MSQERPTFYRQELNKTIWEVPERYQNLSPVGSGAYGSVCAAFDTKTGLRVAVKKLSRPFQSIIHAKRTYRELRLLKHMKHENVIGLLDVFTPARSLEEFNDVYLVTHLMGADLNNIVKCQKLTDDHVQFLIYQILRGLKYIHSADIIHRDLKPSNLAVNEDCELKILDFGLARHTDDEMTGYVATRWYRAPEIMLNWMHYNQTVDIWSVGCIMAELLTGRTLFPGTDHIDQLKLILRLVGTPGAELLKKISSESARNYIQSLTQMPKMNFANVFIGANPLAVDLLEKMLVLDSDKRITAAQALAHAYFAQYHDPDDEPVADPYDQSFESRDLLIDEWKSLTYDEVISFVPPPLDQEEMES
# Chain of RAF proto-oncogene serine/threonine-protein kinase (Homo sapiens) (P04049 whole entry): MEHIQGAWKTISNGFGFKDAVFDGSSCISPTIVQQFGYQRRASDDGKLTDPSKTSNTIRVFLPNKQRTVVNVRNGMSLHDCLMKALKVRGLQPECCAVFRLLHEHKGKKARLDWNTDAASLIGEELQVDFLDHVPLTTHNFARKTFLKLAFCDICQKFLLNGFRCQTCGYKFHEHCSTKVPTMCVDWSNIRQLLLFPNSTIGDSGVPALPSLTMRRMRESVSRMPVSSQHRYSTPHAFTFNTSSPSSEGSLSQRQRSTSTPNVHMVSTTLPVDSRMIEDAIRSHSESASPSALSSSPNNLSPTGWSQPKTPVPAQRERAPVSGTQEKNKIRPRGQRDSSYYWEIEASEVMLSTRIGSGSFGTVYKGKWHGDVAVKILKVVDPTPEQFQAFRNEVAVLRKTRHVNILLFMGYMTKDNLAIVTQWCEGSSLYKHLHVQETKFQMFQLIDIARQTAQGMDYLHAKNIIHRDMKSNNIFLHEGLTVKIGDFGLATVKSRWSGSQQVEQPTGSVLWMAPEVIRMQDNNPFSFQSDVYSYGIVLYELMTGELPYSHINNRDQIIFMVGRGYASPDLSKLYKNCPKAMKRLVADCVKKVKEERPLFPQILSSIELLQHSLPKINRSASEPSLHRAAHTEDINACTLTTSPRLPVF
# Chain of Rho-associated protein kinase 2 (Homo sapiens) (O75116 whole entry, looked up): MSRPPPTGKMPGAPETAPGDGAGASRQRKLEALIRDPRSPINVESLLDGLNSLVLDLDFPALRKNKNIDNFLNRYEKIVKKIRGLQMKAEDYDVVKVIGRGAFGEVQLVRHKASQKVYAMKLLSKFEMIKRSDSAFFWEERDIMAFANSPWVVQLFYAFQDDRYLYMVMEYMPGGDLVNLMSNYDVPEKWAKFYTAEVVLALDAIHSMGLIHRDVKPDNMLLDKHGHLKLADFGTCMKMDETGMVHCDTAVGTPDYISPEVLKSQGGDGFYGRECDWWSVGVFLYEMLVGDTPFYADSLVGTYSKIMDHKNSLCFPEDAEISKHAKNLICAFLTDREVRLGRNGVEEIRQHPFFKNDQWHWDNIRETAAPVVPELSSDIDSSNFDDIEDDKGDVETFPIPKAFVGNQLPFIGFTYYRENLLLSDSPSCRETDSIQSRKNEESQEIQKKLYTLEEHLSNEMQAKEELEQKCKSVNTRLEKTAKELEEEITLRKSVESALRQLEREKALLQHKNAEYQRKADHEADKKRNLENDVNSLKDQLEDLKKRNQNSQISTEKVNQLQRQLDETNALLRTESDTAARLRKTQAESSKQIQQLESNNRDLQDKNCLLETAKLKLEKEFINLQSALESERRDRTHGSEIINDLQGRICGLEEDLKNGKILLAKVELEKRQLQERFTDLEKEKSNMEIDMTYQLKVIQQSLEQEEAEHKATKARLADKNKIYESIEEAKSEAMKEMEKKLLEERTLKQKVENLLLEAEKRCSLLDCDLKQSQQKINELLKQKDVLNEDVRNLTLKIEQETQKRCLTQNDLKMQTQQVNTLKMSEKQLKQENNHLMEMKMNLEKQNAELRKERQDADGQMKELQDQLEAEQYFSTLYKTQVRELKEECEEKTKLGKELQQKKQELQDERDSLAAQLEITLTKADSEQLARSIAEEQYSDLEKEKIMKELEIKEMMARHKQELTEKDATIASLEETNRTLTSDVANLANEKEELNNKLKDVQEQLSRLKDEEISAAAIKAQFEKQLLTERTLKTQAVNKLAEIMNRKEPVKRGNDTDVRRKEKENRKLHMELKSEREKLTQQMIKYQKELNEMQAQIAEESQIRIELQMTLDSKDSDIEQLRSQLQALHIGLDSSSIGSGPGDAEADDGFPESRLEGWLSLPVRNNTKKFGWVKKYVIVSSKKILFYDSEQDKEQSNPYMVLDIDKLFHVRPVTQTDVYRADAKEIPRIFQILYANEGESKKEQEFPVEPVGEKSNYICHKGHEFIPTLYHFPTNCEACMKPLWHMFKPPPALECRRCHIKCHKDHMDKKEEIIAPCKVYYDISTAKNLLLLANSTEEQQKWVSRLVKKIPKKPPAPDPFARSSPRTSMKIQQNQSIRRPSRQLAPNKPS
# Chain of Mitogen-activated protein kinase 9 (Homo sapiens) (P45984 whole entry, looked up): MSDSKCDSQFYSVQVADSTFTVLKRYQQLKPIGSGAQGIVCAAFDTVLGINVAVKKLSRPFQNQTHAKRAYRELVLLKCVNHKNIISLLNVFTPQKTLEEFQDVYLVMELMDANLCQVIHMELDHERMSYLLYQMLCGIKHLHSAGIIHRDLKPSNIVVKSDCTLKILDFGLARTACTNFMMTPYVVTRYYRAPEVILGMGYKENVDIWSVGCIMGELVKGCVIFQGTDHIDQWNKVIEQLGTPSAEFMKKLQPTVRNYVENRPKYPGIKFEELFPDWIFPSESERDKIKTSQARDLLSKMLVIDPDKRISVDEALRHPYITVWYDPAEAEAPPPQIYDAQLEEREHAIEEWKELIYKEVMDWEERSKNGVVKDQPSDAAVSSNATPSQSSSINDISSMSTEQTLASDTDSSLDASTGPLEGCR
# Chain of Glycogen synthase kinase-3 beta (Homo sapiens) (P49841 whole entry, looked up): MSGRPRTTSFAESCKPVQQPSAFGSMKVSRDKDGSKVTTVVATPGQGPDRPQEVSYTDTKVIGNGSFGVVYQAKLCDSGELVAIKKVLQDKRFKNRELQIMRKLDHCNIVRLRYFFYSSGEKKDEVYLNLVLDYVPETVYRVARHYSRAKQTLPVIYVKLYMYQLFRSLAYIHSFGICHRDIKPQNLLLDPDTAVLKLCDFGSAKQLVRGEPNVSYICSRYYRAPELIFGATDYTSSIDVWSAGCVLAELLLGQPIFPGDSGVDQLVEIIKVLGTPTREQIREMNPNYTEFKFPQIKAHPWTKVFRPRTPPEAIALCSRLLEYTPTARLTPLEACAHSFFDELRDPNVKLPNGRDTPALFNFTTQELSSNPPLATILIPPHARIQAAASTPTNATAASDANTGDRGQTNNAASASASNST
# Chain of Mitogen-activated protein kinase 8 (Homo sapiens) (P45983 whole entry): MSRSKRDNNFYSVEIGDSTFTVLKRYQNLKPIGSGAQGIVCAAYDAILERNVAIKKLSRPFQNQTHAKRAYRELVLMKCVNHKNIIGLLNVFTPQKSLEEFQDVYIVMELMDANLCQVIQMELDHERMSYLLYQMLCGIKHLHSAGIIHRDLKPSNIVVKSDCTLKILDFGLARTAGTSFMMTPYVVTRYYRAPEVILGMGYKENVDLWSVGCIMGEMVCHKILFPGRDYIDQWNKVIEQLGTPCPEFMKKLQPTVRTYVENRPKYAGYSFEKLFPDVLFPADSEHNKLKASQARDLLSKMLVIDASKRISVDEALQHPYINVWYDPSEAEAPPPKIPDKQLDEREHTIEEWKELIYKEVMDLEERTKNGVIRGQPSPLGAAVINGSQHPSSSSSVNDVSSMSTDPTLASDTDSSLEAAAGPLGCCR
# Chain of Mitogen-activated protein kinase 1 (Homo sapiens) (P28482 whole entry): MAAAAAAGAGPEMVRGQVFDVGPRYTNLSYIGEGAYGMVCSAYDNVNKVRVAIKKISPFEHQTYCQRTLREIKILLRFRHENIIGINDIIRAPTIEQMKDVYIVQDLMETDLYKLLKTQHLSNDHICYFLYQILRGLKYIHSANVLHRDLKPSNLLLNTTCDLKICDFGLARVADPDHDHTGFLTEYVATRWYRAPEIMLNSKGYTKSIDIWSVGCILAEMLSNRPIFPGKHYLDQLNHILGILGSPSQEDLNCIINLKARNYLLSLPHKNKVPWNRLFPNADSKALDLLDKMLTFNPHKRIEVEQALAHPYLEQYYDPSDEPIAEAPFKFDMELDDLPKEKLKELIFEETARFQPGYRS
inhibition [1],inhibition [2],inhibition [3],inhibition [4],inhibition [5],inhibition [6],inhibition [7],inhibition [8],inhibition [9],inhibition [10],inhibition [11],inhibition [12],inhibition [13],inhibition [14],SMILES
0%,0%,14%,0%,1%,8%,0%,4%,10%,0%,20%,0%,0%,0%,Fc1ccc(Cn2cnc3c(Cl)ncnc32)cc1
1%,8%,18%,14%,4%,0%,11%,10%,36%,8%,7%,3%,5%,16%,Cn1c(-c2ccc(S(C)(=O)=O)cc2)nc2c(Sc3ccccc3)ncnc21
0%,0%,0%,0%,3%,8%,0%,0%,27%,0%,0%,0%,0%,16%,Fc1ccc(Cn2cnc3c(Sc4ccc(F)cc4)ncnc32)cc1
0%,0%,0%,13%,1%,0%,0%,0%,67%,0%,0%,0%,2%,12%,Fc1ccc(Cn2cnc3c(Sc4ccccc4)ncnc32)cc1
4%,8%,14%,0%,8%,0%,7%,28%,8%,7%,25%,5%,6%,0%,Nc1ncnc2ncn(Cc3ccc(F)cc3)c12
9%,8%,14%,15%,9%,11%,7%,12%,16%,11%,14%,9%,8%,21%,Cn1cnc2c(-c3ccccc3)ncnc21
0%,0%,5%,1%,0%,19%,0%,0%,23%,0%,0%,0%,0%,23%,Cn1c(Br)nc2c(Sc3ccccc3)ncnc21
0%,8%,8%,4%,3%,4%,0%,0%,27%,0%,6%,0%,1%,30%,Cn1c(-c2ccc([S+](C)[O-])cc2)nc2c(Sc3ccccc3)ncnc21 (stereo not drawn)
5%,12%,8%,0%,1%,3%,0%,9%,16%,3%,14%,0%,10%,5%,Cn1cnc2c(-c3ccc(F)cc3)ncnc21
0%,2%,7%,0%,3%,5%,7%,9%,8%,0%,30%,3%,1%,0%,COc1ncnc2ncn(Cc3ccc(F)cc3)c12
0%,0%,0%,5%,4%,3%,0%,5%,11%,1%,0%,0%,0%,0%,CSc1ccc(-c2nc3c(Sc4ccccc4)ncnc3n2C)cc1
1%,0%,8%,0%,1%,0%,11%,3%,12%,1%,0%,6%,16%,11%,c1ccc(Oc2ncnc3[nH]cnc23)cc1
0%,0%,4%,0%,0%,4%,0%,0%,0%,0%,3%,0%,0%,2%,c1ccc(-[n+]2c[nH]c3ncncc32)cc1
1%,0%,2%,0%,7%,7%,1%,25%,7%,0%,17%,11%,5%,19%,Nc1ncnc2c1ncn2Cc1ccccc1
6%,8%,13%,0%,4%,0%,0%,20%,17%,9%,21%,1%,7%,0%,Fc1ccc(Cn2cnc3ncnc(Cl)c32)cc1
3%,7%,0%,0%,4%,5%,0%,1%,15%,5%,3%,0%,0%,1%,CSc1ccc(-c2nc3c(Sc4ccc(F)cc4)ncnc3n2C)cc1
0%,12%,15%,10%,1%,4%,4%,4%,44%,1%,10%,0%,0%,30%,Cn1c(-c2ccc([S+](C)[O-])cc2)nc2c(Sc3ccc(F)cc3)ncnc21 (stereo not drawn)
